Data taken from ChEMBL document CHEMBL3102784, “Salicylanilide diethyl phosphates: synthesis, antimicrobial activity and cytotoxicity” (Bioorg Med Chem, 2014).
Converted amounts (≈) assume the structure as drawn. The source made the active and inactive calls. The calls are words filed in the database; no cut-off is given here.

Columns and labels:
Candida tropicalis = assay: Antifungal activity against Candida tropicalis 156 at 500 micromol/L after 24 to 48 hrs by broth microdilution method; type: functional, organism-based
Method in brief: (§1)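 Broth microdilution in RPMI 1640 with glutamine, fluconazole as reference. For yeasts, MIC is ≥80% growth reduction (IC80) versus control. For filamentous fungi, the value is expressed as IC50. Readings at 24 and 48 h.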

Klebsiella pneumoniae [1] = assay: Antibacterial activity against Klebsiella pneumoniae D 11750/08 at 500 micromol/L after 24 to 48 hrs by broth microdilution method; type: functional, organism-based
Method in brief: (§2)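 Broth microdilution in Mueller–Hinton broth, compounds dissolved in DMSO, tested over a dilution series from 500 downward. MIC taken as ≥95% growth reduction (IC95) versus drug-free control. Benzylpenicillin comparator. Readings at 24 and 48 h.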

Escherichia coli = assay: Antibacterial activity against Escherichia coli CCM 4517 at 500 micromol/L after 24 to 48 hrs by broth microdilution method; type: functional, organism-based; method in brief: as §2
Pichia kudriavzevii [2] = assay: Antifungal activity against Candida krusei E28 after 48 hrs by broth microdilution method; type: functional; conditions: E28, 48 h; method in brief: as §1
Staphylococcus aureus [3] = assay: Antibacterial activity against methicillin-resistant Staphylococcus aureus H 5996/08 after 24 hrs by broth microdilution method; type: functional; conditions: H 5996/08, 24 h; method in brief: as §2
Lichtheimia corymbifera [4] = assay: Antifungal activity against Absidia corymbifera 272 after 24 hrs by broth microdilution method; type: functional; conditions: Lichtheimia corymbifera, 272, 24 h; method in brief: as §1
Trichosporon asahii [5] = assay: Antifungal activity against Trichosporon asahii 1188 after 48 hrs by broth microdilution method; type: functional; conditions: Trichosporon asahii, 1188, 48 h; method in brief: as §1
[6] = tested on: Trichophyton mentagrophytes; assay: Antifungal activity against Trichophyton mentagrophytes 445 after 120 hrs by broth microdilution method; type: functional; conditions: Trichophyton mentagrophytes, 445, 120 h
Method in brief: (§3)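 Filamentous dermatophyte tested by broth microdilution in RPMI 1640 with glutamine, fluconazole as reference. Value expressed as IC50 relative to growth control. Read at 72 and 120 h.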

Enterococcus sp. = assay: Antibacterial activity against Enterococcus sp. J 14365/08 at 500 micromol/L after 24 to 48 hrs by broth microdilution method; type: functional, organism-based; method in brief: as §2
[7] = tested on: Trichophyton mentagrophytes; assay: Antifungal activity against Trichophyton mentagrophytes 445 after 72 hrs by broth microdilution method; type: functional; conditions: Trichophyton mentagrophytes, 445, 72 h; method in brief: as §3
Lichtheimia corymbifera [8] = assay: Antifungal activity against Absidia corymbifera 272 after 48 hrs by broth microdilution method; type: functional; conditions: Lichtheimia corymbifera, 272, 48 h; method in brief: as §1
Staphylococcus aureus [9] = assay: Antibacterial activity against methicillin-resistant Staphylococcus aureus H 5996/08 after 48 hrs by broth microdilution method; type: functional; conditions: H 5996/08, 48 h; method in brief: as §2
Pichia kudriavzevii [10] = assay: Antifungal activity against Candida krusei E28 after 24 hrs by broth microdilution method; type: functional; conditions: E28, 24 h; method in brief: as §1
Trichosporon asahii [11] = assay: Antifungal activity against Trichosporon asahii 1188 after 24 hrs by broth microdilution method; type: functional; conditions: Trichosporon asahii, 1188, 24 h; method in brief: as §1
Mycobacterium kansasii [12] = assay: Antimycobacterial activity against Mycobacterium kansasii My 235/80 after 21 days; type: functional; conditions: My 235/80, 504 h
Method in brief: (§4)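 Micromethod MIC in Šula's semisynthetic medium at 37 °C. Compounds added in DMSO at 1000 down to 0.032 µmol/L. Isoniazid standard in sterile water at 0.5–250 µmol/L. Inocula: H37Rv 10^3, M. avium 10^5, M. kansasii 10^4. Read at 14 and 21 d, plus 7 d for M. kansasii.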

[13] = tested on: Staphylococcus epidermidis; assay: Antibacterial activity against Staphylococcus epidermidis H 6966/08 after 48 hrs by broth microdilution method; type: functional; conditions: H 6966/08, 48 h; method in brief: as §2
Staphylococcus aureus [14] = assay: Antibacterial activity against Staphylococcus aureus CCM 4516/08 after 48 hrs by broth microdilution method; type: functional; conditions: CCM 4516/08, 48 h; method in brief: as §2
Candida albicans [15] = assay: Antifungal activity against Candida albicans ATCC 44859 after 48 hrs by broth microdilution method; type: functional; conditions: ATCC 44859, 48 h; method in brief: as §1
[16] = tested on: Mycobacterium tuberculosis; assay: Antimycobacterial activity against Mycobacterium tuberculosis H37Rv My 331/88 after 14 days; type: functional; conditions: H37Rv My 331/88, 336 h; method in brief: as §4
Pseudomonas aeruginosa = assay: Antibacterial activity against Pseudomonas aeruginosa CCM 1961 at 500 micromol/L after 24 to 48 hrs by broth microdilution method; type: functional, organism-based; method in brief: as §2
Aspergillus fumigatus [17] = assay: Antifungal activity against Aspergillus fumigatus 231 after 48 hrs by broth microdilution method; type: functional; conditions: Aspergillus fumigatus, 231, 48 h; method in brief: as §1
Nakaseomyces glabratus = assay: Antifungal activity against Candida glabrata 20/I at 500 micromol/L after 24 to 48 hrs by broth microdilution method; type: functional, organism-based; method in brief: as §1
Staphylococcus aureus [18] = assay: Antibacterial activity against Staphylococcus aureus CCM 4516/08 after 24 hrs by broth microdilution method; type: functional; conditions: CCM 4516/08, 24 h; method in brief: as §2
[19] = tested on: Mycobacterium tuberculosis; assay: Antimycobacterial activity against Mycobacterium tuberculosis H37Rv My 331/88 after 21 days; type: functional; conditions: H37Rv My 331/88, 504 h; method in brief: as §4
Aspergillus fumigatus [20] = assay: Antifungal activity against Aspergillus fumigatus 231 after 24 hrs by broth microdilution method; type: functional; conditions: Aspergillus fumigatus, 231, 24 h; method in brief: as §1
Mycobacterium kansasii [21] = assay: Antimycobacterial activity against Mycobacterium kansasii My 235/80 after 7 days; type: functional; conditions: My 235/80, 168 h; method in brief: as §4
Mycobacterium kansasii [22] = assay: Antimycobacterial activity against Mycobacterium kansasii 6509/96 after 7 days; type: functional; conditions: 6509/96, 168 h; method in brief: as §4
Mycobacterium kansasii [23] = assay: Antimycobacterial activity against Mycobacterium kansasii 6509/96 after 21 days; type: functional; conditions: 6509/96, 504 h; method in brief: as §4
HepG2 = assay: Cytotoxicity against human HepG2 cells after 24 hrs by CellTiter assay; type: cell-based; conditions: HepG2, 24 h
Method in brief: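 HepG2 cells (passage 27–33) in MEM with 10% FBS, L-glutamine and NEAA, seeded at 1×10^4 per well. Treated next day with compounds at 0.1–100 µM (or 0.1–25 µmol/L), triplicates, <1% DMSO, for 24 h at 37 °C, 5% CO2. MTS reagent added for 2 h, absorbance read at 490 nm. IC50 taken against untreated (100%) and 10% DMSO (0%) controls.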

Klebsiella pneumoniae [24] = assay: Antibacterial activity against ESBL-positive Klebsiella pneumoniae J 14368/08 at 500 micromol/L after 24 to 48 hrs by broth microdilution method; type: functional, organism-based; method in brief: as §2
Mycobacterium kansasii [25] = assay: Antimycobacterial activity against Mycobacterium kansasii My 235/80 after 14 days; type: functional; conditions: My 235/80, 336 h; method in brief: as §4
Candida albicans [26] = assay: Antifungal activity against Candida albicans ATCC 44859 after 24 hrs by broth microdilution method; type: functional; conditions: ATCC 44859, 24 h; method in brief: as §1
Mycobacterium kansasii [27] = assay: Antimycobacterial activity against Mycobacterium kansasii 6509/96 after 14 days; type: functional; conditions: 6509/96, 336 h; method in brief: as §4
Mycobacterium avium [28] = assay: Antimycobacterial activity against isoniazid, rifampicin, ethambutol and ofloxacin-resistant Mycobacterium avium My 330/88 after 14 days; type: functional; conditions: My 330/88, 336 h; method in brief: as §4
Mycobacterium avium [29] = assay: Antimycobacterial activity against isoniazid, rifampicin, ethambutol and ofloxacin-resistant Mycobacterium avium My 330/88 after 21 days; type: functional; conditions: My 330/88, 504 h; method in brief: as §4
[30] = tested on: Staphylococcus epidermidis; assay: Antibacterial activity against Staphylococcus epidermidis H 6966/08 after 24 hrs by broth microdilution method; type: functional; conditions: H 6966/08, 24 h; method in brief: as §2

SMILES | Activity (Candida tropicalis) | Activity (Klebsiella pneumoniae [1]) | Activity (Escherichia coli) | MIC80 (Pichia kudriavzevii [2]) | MIC95 (Staphylococcus aureus [3]) | MIC50 (Lichtheimia corymbifera [4]) | MIC80 (Trichosporon asahii [5]) | MIC50 [6] | Activity (Enterococcus sp.) | MIC50 [7] | MIC50 (Lichtheimia corymbifera [8]) | MIC95 (Staphylococcus aureus [9]) | MIC80 (Pichia kudriavzevii [10]) | MIC80 (Trichosporon asahii [11]) | MIC (Mycobacterium kansasii [12]) | MIC95 [13] | MIC95 (Staphylococcus aureus [14]) | MIC80 (Candida albicans [15]) | MIC [16] | Activity (Pseudomonas aeruginosa) | also measured
CCOP(=O)(OCC)Oc1ccc(Br)cc1C(=O)Nc1ccc(Cl)cc1 | inactive | inactive | inactive | > 500 µM | 500 µM (≈ 231 µg/mL) | > 500 µM | > 500 µM | > 500 µM | inactive | > 500 µM | > 500 µM | > 500 µM | > 500 µM | > 500 µM | 8 µM (≈ 3.7 µg/mL) | > 500 µM | > 500 µM | > 500 µM | 2 µM (≈ 0.925 µg/mL) | inactive | MIC50 (Aspergillus fumigatus [17]): > 500 µM; Activity (Nakaseomyces glabratus): inactive; MIC95 (Staphylococcus aureus [18]): 500 µM (≈ 231 µg/mL); MIC [19]: 4 µM (≈ 1.85 µg/mL); MIC50 (Aspergillus fumigatus [20]): > 500 µM; MIC (Mycobacterium kansasii [21]): 4 µM (≈ 1.85 µg/mL); MIC (Mycobacterium kansasii [22]): 4 µM (≈ 1.85 µg/mL); MIC (Mycobacterium kansasii [23]): 4 µM (≈ 1.85 µg/mL); IC50 (HepG2): 6.81 µM; Activity (Klebsiella pneumoniae [24]): inactive; MIC (Mycobacterium kansasii [25]): 4 µM (≈ 1.85 µg/mL); MIC80 (Candida albicans [26]): > 500 µM; MIC (Mycobacterium kansasii [27]): 4 µM (≈ 1.85 µg/mL); MIC (Mycobacterium avium [28]): 8 µM (≈ 3.7 µg/mL); MIC (Mycobacterium avium [29]): 8 µM (≈ 3.7 µg/mL); MIC95 [30]: 500 µM (≈ 231 µg/mL)
CCOP(=O)(OCC)Oc1ccc(Cl)cc1C(=O)Nc1ccc(F)cc1 | inactive | inactive | inactive | > 500 µM | > 500 µM | > 500 µM | > 500 µM | > 500 µM | inactive | > 500 µM | > 500 µM | > 500 µM | > 500 µM | > 500 µM | 32 µM (≈ 12.9 µg/mL) | > 500 µM | 500 µM (≈ 201 µg/mL) | > 500 µM | 8 µM (≈ 3.21 µg/mL) | inactive | MIC50 (Aspergillus fumigatus [17]): > 500 µM; Activity (Nakaseomyces glabratus): inactive; MIC95 (Staphylococcus aureus [18]): 250 µM (≈ 100 µg/mL); MIC [19]: 16 µM (≈ 6.43 µg/mL); MIC50 (Aspergillus fumigatus [20]): > 500 µM; MIC (Mycobacterium kansasii [21]): 32 µM (≈ 12.9 µg/mL); MIC (Mycobacterium kansasii [22]): 16 µM (≈ 6.43 µg/mL); MIC (Mycobacterium kansasii [23]): 32 µM (≈ 12.9 µg/mL); IC50 (HepG2): 31.4 µM; Activity (Klebsiella pneumoniae [24]): inactive; MIC (Mycobacterium kansasii [25]): 32 µM (≈ 12.9 µg/mL); MIC80 (Candida albicans [26]): > 500 µM; MIC (Mycobacterium kansasii [27]): 32 µM (≈ 12.9 µg/mL); MIC (Mycobacterium avium [28]): 62.5 µM (≈ 25.1 µg/mL); MIC (Mycobacterium avium [29]): 62.5 µM (≈ 25.1 µg/mL); MIC95 [30]: > 500 µM
